CAL PDZ FP-1: untagged CAL PDZ binding inhibitors, primary screen, biochemical, fluorescence polarization, HTS; purified CAL PDZ, TMR-peptide fluorescence polarization, 1 h; inhibition, % at 24.9 µM; 0.92% of 300,000 active; AID 602252, 2012;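 active = mean inhibition of at least 30% with at least half of replicates also reaching 30%; inconclusive = no clear call, values can overlap the other calls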;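 note: 0% = DMSO neutral control and 100% = excess unlabeled competitor peptide PRC23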
CAL PDZ FP-2: CAL PDZ peptide-binding inhibitors, primary screen, biochemical, fluorescence polarization, Cer-tagged CAL PDZ, HTS; purified CAL PDZ, TMR-peptide fluorescence polarization, 1 h; inhibition, % at 20 µM; 0.02% of 330,000 active; AID 504414, 2011;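 active = highest replicate inhibition of at least 40%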;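 note: plate controls were DMSO neutral control wells for no effect and unlabeled competitor peptide control wells for full effect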
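Assay system – tagged CAL PDZ protein CerCALP, purified · Timing – 1 h at RT · Compound – single point, 20 µM · Measured by – fluorescence polarization from S- and P-plane intensities, G-factor corrected · Evaluation – inhibition from polarization loss · Probe or stimulus – TMR reporter peptide T*-PRC34 · Buffer or medium – pH 7.4 phosphate-saline buffer, reducing agent, detergent, IgG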
S100A4 inh HTS: inhibitors of S100A4-myosin IIA peptide binding, primary screen, biochemical, fluorescence polarization, TAMRA-MyoIIA peptide; inhibition, % at 10.7 µM; Protein S100-A4 (Homo sapiens), P26447; 0.14% of 360,000 active;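 active = mean inhibition of at least 70% across replicates, with every replicate also reaching that level; inconclusive = mean inhibition reaches 70% but some replicates fall short; inactive = mean inhibition below 70%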
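assay system = human S100A4 monomer with TAMRA-labelled myosin IIA peptide | also added = labelled myosin peptide probe, 5 nM | incubation = 5 min between mix addition and reading | control set = DMSO and TFP controls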
ERAP1 HTS inh: human ERAP1 aminopeptidase inhibitors, primary screen, biochemical, single point, plate reader | Endoplasmic reticulum aminopeptidase 1 (Homo sapiens), Q9NZ08 | recombinant ERAP1, Leu-AMC fluorescence, 60 min | inhibition, % at 10.7 µM | 0.15% of 340,000 active | AID 652197, 2013;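 active = mean replicate inhibition of at least 30%, or all replicates individually reaching that 30% level; inactive = mean below 30% and not every replicate reaching it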;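 note: 0% = neutral control wells and 100% = L-leucinethiol positive control wells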
SIRT5 inh: SIRT5 desuccinylase inhibitors, primary screen, biochemical, fluorescence imaging, single point, set 5. AID 652115, 2013. inhibition, % at 15 µM. 1.1% of 330,000 active. NAD-dependent protein deacylase sirtuin-5, mitochondrial (Homo sapiens), Q9NXA8. Purified SirT5, succinyl-peptide AMC, trypsin-coupled fluorescence; in the data active = inhibition above about 15%; inconclusive = no clear call, values can overlap the other calls
DENV2 CPE: inhibitors of DENV2 cytopathic effect, primary screen, cell-based, plate reader, single concentration. DENV2-infected cells, cytopathic effect rescue. CPE inhibition, % at 9.99 µM. 1.7% of 350,000 active. AID 651640, 2012; in the data active = CPE inhibition above about 20%, passing the limit was not always enough; inconclusive = no clear call, values can overlap the other calls; tested in BHK-21 cells;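 note: 0% = median of neutral control wells and 100% = median of positive control wells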
Active calls of the source: *; ? = inconclusive; . = no result shown; ! = not confirmed by another sample. Shown are actives, neighbours in structure and some others; about 2.9% of the full set was active somewhere.

SMILES	CAL PDZ FP-1	CAL PDZ FP-2	S100A4 inh HTS	ERAP1 HTS inh	SIRT5 inh	DENV2 CPE
CN(C)C(=O)C[C@H]1CC[C@@H]2[C@@H](COc3ccc(NS(=O)(=O)c4cccc(F)c4)cc3C(=O)N2C)O1	.	.	-3.4	-0.6	-8.7	?
Nc1c(/C=C2/C=CC(=O)C(O)=C2)c(=O)nc2sc(CC(=O)N3CCCC3)nn12	-4.3	-1.6	-2.1	1.2	28.8*	6.5
CO[C@H]1CN(C)C(=O)c2cc(NC(=O)c3ccc4c(c3)OCO4)ccc2OC[C@H](C)N(CCC(F)(F)F)C[C@@H]1C	.	.	-2.3	2.1	1.5	22.6*
COc1cc(OC)cc(C(=O)Nc2ccc(N3CCN(C(=O)c4cccs4)CC3)cc2)c1	-5.5	-0.4	-5.2	-3.9	-0.4	52.9*
C[C@@H]1CCCCO[C@H](CN(C)C)[C@H](C)CN([C@@H](C)CO)C(=O)c2cc(NC(=O)CCCN(C)C)ccc2O1	.	.	2.8	-0.6	-14.5	10.8
C[C@@H](NC(=O)[C@H]1[C@H](CO)[C@H]2Cn3c(ccc(-c4ccncc4)c3=O)[C@@H]1N2C)c1ccccc1	.	.	-7.8	0.8	-1.2	0.8
CC(C)(C)c1ccc(Nc2n[nH]c3ccccc23)cc1	.	.	-2.4	-4.5	-3.3	65.8*
C[C@@H]1CCCCO[C@H](CN(C)C(=O)Nc2ccc(C(F)(F)F)cc2)[C@@H](C)CN([C@H](C)CO)C(=O)c2cc(NC(=O)c3ccncc3)ccc2O1	.	.	-7.8	1.6	-4.2	21.0*!
C[C@H]1CN([C@@H](C)CO)S(=O)(=O)c2ccc(C#CC3CC3)cc2O[C@@H]1CN(C)Cc1ccc(F)cc1	.	.	-19.2	-0.2	18.5*	0.3
OC[C@H]1Nc2ccc(-c3ccccc3)cc2[C@@H]2[C@H]1CCN2Cc1ccccc1F	.	.	-1.4	-2.9	-5.1	-26.3
Cc1c(Cl)cnc(NC(=O)COC(=O)Cc2coc3ccc4ccccc4c23)c1Cl	-1.5	-2.2	-5.8	-1.9	-2.1	86.0*
O=C(CS(=O)(=O)c1ccccc1)c1cc2ccccc2oc1=O	-2.7	-2.4	.	.	.	.
COCC(=O)N1CC2(CCN(C(=O)c3ccccn3)CC2)c2c(n(C)c3cc(OC)ccc23)[C@@H]1CO	.	.	2.1	-0.1	-3.1	-0.1
O=C(CCc1nnc(Cc2c[nH]c3ccccc23)o1)NCCC1CCCCO1 (centres undefined)	.	.	3.3	-0.4	.	54.2*
CC(=O)OC1COC(n2c(O)c(N=NC(N)=S)c3ccccc32)C(OC(C)=O)C1OC(C)=O (centres undefined)	37.9*	-0.7	-1.4	-0.4	0.2	5.6
O=C(C[C@H]1CC[C@H]2[C@@H](COC[C@@H](O)CN2S(=O)(=O)c2cccc(Cl)c2)O1)NC1Cc2ccccc2C1	.	.	-30.8	1.7	-5.5	-1.2
Cc1ccc(S(=O)(=O)Nc2ccc3c(c2)CC(=O)N([C@H](C)CO)C[C@H](C)[C@H](CN(C)CC2CCCCC2)O3)cc1	.	.	-7.1	0.1	3.7	9.9
O=[N+]([O-])c1cccc(COc2ccccc2CN2CCCC2)c1	-3.3	2.4	-12.2	-0.9	-4.5	58.0*
